ChEMBL document CHEMBL5715950, “Characterization of molecular and cellular functions of the cyclin-dependent kinase CDK9 using a novel specific inhibitor” (Br J Pharmacol, 2014)
pIC50, pKd: −log10 of the molar value. Calls of active or inactive are those of the source. No cut-off for these calls is given here.

Tests used:
[1] = target: Calcium/calmodulin-dependent protein kinase type IV (Homo sapiens, UniProt Q16566); test: Inhibition of CAMK4 (unknown origin) incubated for 120 mins in presence of 33P-ATP by radiometric kinase assay
[2] = target: Cyclin-dependent kinase 9 (Homo sapiens) (UniProt P50750); test: Inhibition of CDK9 in human HeLa cells assessed as upregulation of serine 5 phosphorylation at 10 uM incubated for 1 hr by chromatin immunoprecipitation assay; assay type: cell-based
HEK-293T = test: Inhibition of transcription in human HEK293T cells nuclear extract fused with Gal4-VP16 at 10 uM in presence of ATP and KCL by phosphorimaging analysis; assay type: functional, subcellular; conditions: Nucleus
In short: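 In vitro transcription from the adenovirus core promoter (Gal-ML, 380 bp G-free cassette), soluble or bead-immobilised template, using HEK293T nuclear extract supplemented with recombinant Gal4-VP16. ATP 60 μM (low), 100 μM, or 500 μM (high); magnesium varied in one series. Transcripts quantified by phosphorimaging.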

A549 [3] = test: Transcription level in human A549 cells nuclear extract fused with Gal4-VP16 at 10 uM in presence of ATP by phosphorimaging analysis relative to control
[4] = target: T1, Glycogen synthase kinase-3 alpha (Homo sapiens, UniProt P49840); test: Inhibition of GSK3A (unknown origin) assessed as residual activity at 10 uM incubated for 120 mins in presence of 33P-ATP by radiometric kinase assay relative to control
Target sequence in this assay (P49840 2-483 limits assumed): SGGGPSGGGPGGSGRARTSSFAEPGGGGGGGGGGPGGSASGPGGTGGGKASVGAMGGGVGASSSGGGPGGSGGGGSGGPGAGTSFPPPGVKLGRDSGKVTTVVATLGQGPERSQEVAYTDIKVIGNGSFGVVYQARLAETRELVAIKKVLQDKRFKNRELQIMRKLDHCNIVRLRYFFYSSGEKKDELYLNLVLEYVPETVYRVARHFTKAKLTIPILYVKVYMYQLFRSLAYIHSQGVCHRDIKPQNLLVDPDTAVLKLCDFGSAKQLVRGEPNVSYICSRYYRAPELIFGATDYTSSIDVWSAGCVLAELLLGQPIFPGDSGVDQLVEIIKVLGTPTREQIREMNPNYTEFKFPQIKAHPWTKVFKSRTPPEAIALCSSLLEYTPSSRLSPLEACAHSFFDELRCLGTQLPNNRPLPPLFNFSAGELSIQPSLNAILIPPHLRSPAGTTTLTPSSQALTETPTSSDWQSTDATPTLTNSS

HeLa = test: Inhibition of RNA synthesis in human HeLa cells stably transfected with luciferase reporter gene incubated for 30 mins followed by doxycycline addition and measured after 60 mins by RT-qPCR analysis; assay type: functional, cell-based; conditions: time 90.0 min
In short: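 Stably transfected HeLa cells carrying a tetracycline-inducible luciferase reporter: inhibitor or DMSO for 30 min, then 1 μg/mL doxycycline for 60 min. De novo reporter transcripts measured by RT-qPCR.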

[5] = target: Cyclin-dependent kinase 9 (Homo sapiens) (UniProt P50750); test: Inhibition of CDK9 in human A549 cells assessed as downregulation of CCND1 mRNA expression at 2 to 6 uM incubated for 90 mins by RT-qPCR analysis relative to control; assay type: cell-based; conditions: dose 2-6 µM
[6] = Selectivity ratio of IC50 for inhibition of CDK9/Cyclin T1 (unknown origin) to IC50 for inhibition of CDK4/Cyclin D1 (unknown origin)
[7] = Selectivity ratio of IC50 for inhibition of CDK9/Cyclin T1 (unknown origin) to IC50 for inhibition of CDK7/Cyclin H/MAT1 (unknown origin)
[8] = target: T1, Glycogen synthase kinase-3 alpha; test: Inhibition of GSK3A (unknown origin) incubated for 120 mins in presence of 33P-ATP by radiometric kinase assay
Target sequence in this assay (P49840 whole entry): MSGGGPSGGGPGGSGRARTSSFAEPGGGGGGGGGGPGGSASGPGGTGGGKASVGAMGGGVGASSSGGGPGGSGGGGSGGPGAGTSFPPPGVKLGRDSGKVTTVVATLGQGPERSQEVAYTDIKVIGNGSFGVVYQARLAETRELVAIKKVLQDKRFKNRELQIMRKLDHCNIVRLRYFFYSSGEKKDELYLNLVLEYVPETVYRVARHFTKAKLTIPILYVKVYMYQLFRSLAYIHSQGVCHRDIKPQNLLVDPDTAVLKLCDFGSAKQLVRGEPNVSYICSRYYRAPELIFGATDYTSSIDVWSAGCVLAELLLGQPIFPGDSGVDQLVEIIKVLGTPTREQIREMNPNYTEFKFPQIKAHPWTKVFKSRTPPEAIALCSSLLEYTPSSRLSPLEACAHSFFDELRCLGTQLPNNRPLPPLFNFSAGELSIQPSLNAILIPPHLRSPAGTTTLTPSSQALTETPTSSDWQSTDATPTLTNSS

[9] = Inhibition of CDK2/Cyclin A (unknown origin) using ULight MBP peptide as substrate in presence of ATP incubated for 1 hr by FRET based LANCE Ultra KinaSelect screen assay; set-up: species or system Homo sapiens
In short: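 Time-resolved FRET kinase assay with purified CDK-cyclin pairs. ULight MBP peptide substrate was 50 nM final. Buffer was 50 mM HEPES-KOH pH 7.5, 10 mM MgCl2, 1 mM EGTA and 2 mM DTT, with ATP at each kinase's KM (CDK2-cyclin A 3 μM). Reactions ran 1 h at room temperature, then 2 nM Eu-labelled anti-phospho antibody was added for detection. IC50 given as mean ± SD.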

A549 [10] = test: Induction of apoptosis in human A549 cells at 15 uM incubated for 24 hrs by Annexin V-FITC/PI staining based flow cytometric analysis; assay type: functional, cell-based
In short: (§1)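 Cells grown at 37°C, 5% CO2 (A549, HeLa, MCF7 in DMEM high glucose; HCT116 in McCoy's 5A; THP1 and primary AML M4 apheresis blasts in RPMI1640), exposed to inhibitor or DMSO for 24 h. Apoptotic fraction by flow cytometry after annexin V-fluorescein/propidium iodide double staining. Means ± SD of three biological replicates; AML blasts from one patient, three technical replicates. Student's t-test versus DMSO/untreated.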

[11] = target: Cyclin-dependent kinase 9 (Homo sapiens) (UniProt P50750); test: Inhibition of CDK9 in human HeLa cells assessed as upregulation of serine 7 phosphorylation at 10 uM incubated for 1 hr by chromatin immunoprecipitation assay; assay type: cell-based
[12] = Selectivity ratio of IC50 for inhibition of CDK9/Cyclin T1 (unknown origin) to IC50 for inhibition of CDK1/Cyclin B1 (unknown origin)
[13] = target: Cyclin-dependent kinase 9 (Mus musculus) (UniProt Q99J95); test: Inhibition of CDK9 in mouse Embryonic stem cell assessed as downregulation of MYC mRNA expression at 2.5 to 40 uM incubated for 90 mins by RT-qPCR analysis relative to control; assay type: cell-based; conditions: dose 2.5-40 µM
[14] = target: Cyclin-dependent kinase 9 (Homo sapiens) (UniProt P50750); test: Inhibition of CDK9 in human THP-1 cells assessed as downregulation of RPL31 mRNA expression by RT-qPCR analysis; assay type: cell-based
A549 [15] = test: Induction of apoptosis in human A549 cells at 10 uM incubated for 24 hrs by Annexin V-FITC/PI staining based flow cytometric analysis; assay type: functional, cell-based; in short: as §1
[16] = Selectivity ratio of IC50 for inhibition of CDK9/Cyclin T1 (unknown origin) to IC50 for inhibition of CDK6/Cyclin D3 (unknown origin)
[17] = target: Cyclin-dependent kinase 9 (Homo sapiens) (UniProt P50750); test: Inhibition of CDK9 in human HeLa cells assessed as upregulation of RNAPII expression at 10 uM incubated for 1 hr by chromatin immunoprecipitation assay; assay type: cell-based
[18] = target: Cyclin-dependent kinase 9 (Mus musculus) (UniProt Q99J95); test: Inhibition of CDK9 in mouse Embryonic stem cell assessed as downregulation of Serine 2 phosphorylation by measuring fold decrease at 10 uM incubated for 90 mins by Western blotting analysis; assay type: cell-based
In short: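 Mouse embryonic stem cells treated with 10 μM inhibitor or DMSO for 90 or 180 min; whole-cell Western blot for RNAPII CTD Ser2-P. Band signals quantified densitometrically and normalised to total RNAPII.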

THP-1 = test: Induction of apoptosis in human THP-1 cells at 10 uM incubated for 24 hrs by Annexin V-FITC/PI staining based flow cytometric analysis relative to control; assay type: functional; in short: as §1
[19] = Transcription level in human HCT-116 cells nuclear extract fused with Gal4-VP16 at 10 uM in presence of ATP by phosphorimaging analysis relative to control
[20] = Displacement of kinase tracer 236 from CDK2/Cyclin A (unknown origin) assessed as dissociation constant incubated for 1 hr by LanthScreen Eu kinase binding assay; set-up: species or system Homo sapiens
[21] = target: Mitogen-activated protein kinase kinase kinase kinase 4 (Homo sapiens, UniProt O95819); test: Inhibition of MAP4K4 (unknown origin) incubated for 120 mins in presence of 33P-ATP by radiometric kinase assay
[22] = target: Cyclin-dependent kinase 9 (Homo sapiens) (UniProt P50750); test: Inhibition of CDK9 in human A549 cells assessed as downregulation of MYC mRNA expression at 2 to 6 uM incubated for 90 mins by RT-qPCR analysis relative to control; assay type: cell-based; conditions: dose 2-6 µM
[23] = target: Cyclin-dependent kinase 9 (Homo sapiens) (UniProt P50750); test: Inhibition of CDK9 in human HeLa cells assessed as downregulation of Serine 2 phosphorylation by measuring fold decrease at 10 uM incubated for 60 mins by Western blotting analysis; assay type: cell-based
MCF7 = test: Induction of apoptosis in human MCF7 cells at 10 uM incubated for 24 hrs by Annexin V-FITC/PI staining based flow cytometric analysis; assay type: functional, cell-based; in short: as §1

Chain of Cyclin-dependent kinase 9 (Homo sapiens) (P50750 whole entry, the tested form may be a part): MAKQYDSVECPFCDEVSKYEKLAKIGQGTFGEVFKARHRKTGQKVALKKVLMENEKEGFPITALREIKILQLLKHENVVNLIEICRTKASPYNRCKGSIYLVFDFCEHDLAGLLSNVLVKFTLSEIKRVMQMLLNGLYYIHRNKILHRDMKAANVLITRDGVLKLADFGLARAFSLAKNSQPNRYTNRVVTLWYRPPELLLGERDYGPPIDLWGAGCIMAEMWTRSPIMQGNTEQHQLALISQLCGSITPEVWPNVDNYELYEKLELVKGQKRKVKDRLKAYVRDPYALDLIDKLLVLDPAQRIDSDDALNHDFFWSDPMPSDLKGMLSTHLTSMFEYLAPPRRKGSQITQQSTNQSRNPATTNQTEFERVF
Chain of Cyclin-dependent kinase 9 (Mus musculus) (Q99J95 whole entry): as the sequence (P50750 whole entry, the tested form may be a part) above, with S17T, R37K, K40Q, N258K, Y262F counted along it
Chain of Mitogen-activated protein kinase kinase kinase kinase 4 (O95819 whole entry): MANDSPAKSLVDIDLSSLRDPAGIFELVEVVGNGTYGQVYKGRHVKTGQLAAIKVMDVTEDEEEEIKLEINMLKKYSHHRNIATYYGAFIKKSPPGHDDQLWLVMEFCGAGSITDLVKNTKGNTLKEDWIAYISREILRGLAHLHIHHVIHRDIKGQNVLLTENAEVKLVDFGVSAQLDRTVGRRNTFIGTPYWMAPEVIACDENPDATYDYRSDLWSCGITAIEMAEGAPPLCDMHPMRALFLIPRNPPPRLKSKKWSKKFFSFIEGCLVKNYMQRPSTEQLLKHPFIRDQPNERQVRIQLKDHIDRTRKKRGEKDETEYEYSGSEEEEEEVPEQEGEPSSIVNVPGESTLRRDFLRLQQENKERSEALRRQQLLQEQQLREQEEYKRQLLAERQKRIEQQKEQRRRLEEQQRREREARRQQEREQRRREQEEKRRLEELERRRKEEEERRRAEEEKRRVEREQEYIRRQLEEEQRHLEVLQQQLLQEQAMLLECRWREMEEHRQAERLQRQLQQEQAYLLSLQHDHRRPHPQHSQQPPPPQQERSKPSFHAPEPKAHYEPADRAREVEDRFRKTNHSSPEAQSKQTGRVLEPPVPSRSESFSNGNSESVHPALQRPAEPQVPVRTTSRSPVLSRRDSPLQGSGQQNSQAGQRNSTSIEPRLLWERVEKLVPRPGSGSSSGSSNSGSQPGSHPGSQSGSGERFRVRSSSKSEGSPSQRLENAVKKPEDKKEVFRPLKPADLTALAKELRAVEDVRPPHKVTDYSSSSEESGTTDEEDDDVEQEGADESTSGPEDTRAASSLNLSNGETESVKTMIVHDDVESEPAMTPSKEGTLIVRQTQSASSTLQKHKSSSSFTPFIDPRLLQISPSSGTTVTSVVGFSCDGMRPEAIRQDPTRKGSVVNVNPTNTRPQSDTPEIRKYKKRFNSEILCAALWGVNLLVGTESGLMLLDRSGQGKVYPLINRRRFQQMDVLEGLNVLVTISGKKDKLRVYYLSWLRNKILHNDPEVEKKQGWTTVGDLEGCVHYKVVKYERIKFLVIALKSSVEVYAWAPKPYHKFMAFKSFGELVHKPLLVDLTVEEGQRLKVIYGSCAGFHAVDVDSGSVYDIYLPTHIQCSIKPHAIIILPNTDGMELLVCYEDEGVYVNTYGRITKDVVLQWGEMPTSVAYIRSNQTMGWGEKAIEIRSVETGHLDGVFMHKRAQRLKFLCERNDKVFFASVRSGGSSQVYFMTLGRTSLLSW
Chain of Calcium/calmodulin-dependent protein kinase type IV (Q16566 whole entry): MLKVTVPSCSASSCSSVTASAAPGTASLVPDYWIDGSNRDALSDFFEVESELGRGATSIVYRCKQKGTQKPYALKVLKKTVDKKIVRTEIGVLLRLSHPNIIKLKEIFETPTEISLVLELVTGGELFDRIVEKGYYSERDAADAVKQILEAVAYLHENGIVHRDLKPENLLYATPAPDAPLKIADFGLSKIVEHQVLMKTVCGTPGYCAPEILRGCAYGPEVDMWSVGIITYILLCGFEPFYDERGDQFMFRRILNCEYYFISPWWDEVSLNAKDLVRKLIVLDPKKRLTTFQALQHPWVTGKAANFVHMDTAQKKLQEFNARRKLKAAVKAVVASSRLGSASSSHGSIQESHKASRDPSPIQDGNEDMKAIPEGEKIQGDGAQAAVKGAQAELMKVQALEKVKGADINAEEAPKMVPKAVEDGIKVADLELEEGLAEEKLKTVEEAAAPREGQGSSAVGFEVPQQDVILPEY

COc1ccccc1-c1cc(Nc2cccc(NS(C)(=O)=O)c2)ncn1
pIC50 [1]: < 4.70 | inhibition [2]: Active | inhibition (HEK-293T): Active | level, % of control at 10 µM (A549 [3]): 20% | Activity [4]: 9.5% | inhibition (HeLa): Dose-Dependent Effect | inhibition [5]: 50% | Ratio IC50 [6]: 210 | Ratio IC50 [7]: > 227 | pIC50 [8]: 5.84 | pIC50 [9]: 5.61 | Activity (A549 [10]): Active | inhibition [11]: Active | Ratio IC50 [12]: 125 | inhibition [13]: Active | inhibition [14]: Active | Activity (A549 [15]): Active | Ratio IC50 [16]: > 227 | inhibition [17]: Active | fold change (FC) [18]: 1.6 | Activity (THP-1): 45% | level, % of control at 10 µM [19]: 20% | pKd [20]: 5.99 | pIC50 [21]: 6.09 | inhibition [22]: 50% | fold change (FC) [23]: 1.6 | Activity (MCF7): Active
